Measurements as given in ChEMBL document CHEMBL2385038, “Bioactive dibenzocyclooctadiene lignans from the stems of Schisandra neglecta” (J Nat Prod, 2013).

Experiments:
MCF7 = experiment: Cytotoxicity against human MCF7 cells after 3 days by MTT assay; type: functional, cell-based; settings: MCF7, 72 h
Outline: (§1)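 MTT viability assay on NB4 (acute promyelocytic leukemia), A549 (lung adenocarcinoma), SHSY5Y (neuroblastoma), PC3 (prostate) and MCF7 (breast adenocarcinoma) cells, reported as IC50. Paclitaxel was the positive control. Performed in triplicate.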

PC-3 = experiment: Cytotoxicity against human PC3 cells after 3 days by MTT assay; type: functional, cell-based; settings: PC-3, 72 h; outline: as §1
A549 = experiment: Cytotoxicity against human A549 cells after 3 days by MTT assay; type: functional, cell-based; settings: A549, 72 h; outline: as §1
[1] = Cytotoxicity against human SH-SY5Y cells after 3 days by MTT assay; type: functional, cell-based; settings: 72 h; outline: as §1
[2] = Therapeutic index, ratio of CC50 for human C8166 cells to EC50 for HIV-1 3B; type: cell-based; settings: read-out: Ratio CC50/EC50
NB-4 = experiment: Cytotoxicity against human NB4 cells after 3 days by MTT assay; type: functional, cell-based; settings: NB-4, 72 h; outline: as §1
[3] = system: Human immunodeficiency virus 1; experiment: Antiviral activity against HIV-1 3B infected in human C8166 cells assessed as inhibition of virus-induced cytopathic effect after 3 days by Syncytia Assay; type: functional, organism-based; settings: Human immunodeficiency virus 1, 3B, C8166, 72 h
Outline: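 Inhibition of HIV-1-induced cytopathic effect in C8166 cells, expressed as EC50. Azidothymidine (AZT) served as the positive control. Performed in triplicate.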

[4] = Cytotoxicity against human C8166 cells after 3 days by MTT assay; type: cell-based
Outline: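 Viability of uninfected C8166 cells was measured by MTT to give CC50, alongside the anti-HIV-1 assay. Performed in triplicate.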

## COc1c(O)cc2c(c1OC)-c1c(cc3c(c1OC)OCO3)[C@H](OC(=O)C(C)C)[C@H](C)[C@H](C)C2
MCF7
  IC50: > 10 µM
PC-3
  IC50: > 10 µM
A549
  IC50: > 10 µM
[1]
  IC50: > 10 µM
[2]
  selectivity ratio: 18.1
NB-4
  IC50: > 10 µM
[3]
  EC50: 8.2 µM
[4]
  CC50 at 72 h: 149 µM

## COc1c(OC)c(C(=O)O)c2c(c1OC)-c1c(cc3c(c1OC)OCO3)[C@H](O)[C@H](C)[C@H](C)C2
MCF7
  IC50: 7.4 µM
PC-3
  IC50: > 10 µM
A549
  IC50: 6.8 µM
[1]
  IC50: > 10 µM
[2]
  selectivity ratio: 40.3
NB-4
  IC50: > 10 µM
[3]
  EC50: 2.2 µM
[4]
  CC50 at 72 h: 86.7 µM

## COc1c(O)c(C(=O)O)c2c(c1OC)-c1c(cc3c(c1OC)OCO3)[C@H](O)[C@H](C)[C@H](C)C2
MCF7
  IC50: > 10 µM
PC-3
  IC50: 9.2 µM
A549
  IC50: 5.9 µM
[1]
  IC50: > 10 µM
[2]
  selectivity ratio: 55.3
NB-4
  IC50: > 10 µM
[3]
  EC50: 1.4 µM
[4]
  CC50 at 72 h: 75.2 µM

## COc1c2c(cc(CC(C)=O)c1-c1c(CC(C)=O)cc3c(c1OC)OCO3)OCO2
MCF7
  IC50: > 10 µM
PC-3
  IC50: > 10 µM
A549
  IC50: > 6.5 µM
[1]
  IC50: 8.2 µM
[2]
  selectivity ratio: 14.1
NB-4
  IC50: 7.3 µM
[3]
  EC50: 3.9 µM
[4]
  CC50 at 72 h: 54.5 µM

## COc1cc(CC(C)=O)c(-c2c(CC(C)=O)cc(OC)c(OC)c2O)c(O)c1OC
MCF7
  IC50: 7.8 µM
PC-3
  IC50: 5.1 µM
A549
  IC50: 8.6 µM
[1]
  IC50: 3.3 µM
[2]
  selectivity ratio: 9.2
NB-4
  IC50: 2.9 µM
[3]
  EC50: 4.2 µM
[4]
  CC50 at 72 h: 38.8 µM

## COc1cc2c(c(OC)c1OC)-c1c(cc(OC)c(OC)c1OC)[C@H](OCC(C)C)[C@@H](C)[C@@H](C)C2
MCF7
  IC50: > 10 µM
PC-3
  IC50: > 10 µM
A549
  IC50: > 10 µM
[1]
  IC50: > 10 µM
[2]
  selectivity ratio: > 33.7
NB-4
  IC50: > 10 µM
[3]
  EC50: 5.9 µM
[4]
  CC50 at 72 h: > 200 µM

## COc1cc2c(c(OC)c1OC)-c1c(cc(O)c(OC)c1OC)[C@H](OCC(C)C)[C@@H](C)[C@@H](C)C2
MCF7
  IC50: > 10 µM
PC-3
  IC50: > 10 µM
A549
  IC50: > 10 µM
[1]
  IC50: > 10 µM
[2]
  selectivity ratio: > 58
NB-4
  IC50: > 10 µM
[3]
  EC50: 3.5 µM
[4]
  CC50 at 72 h: > 200 µM

## COc1cc2c(c(OC)c1OC)-c1c(cc(O)c(OC)c1OC)C[C@H](C)[C@@](C)(O)C2
[2]
  selectivity ratio: 15.1
[3]
  EC50: 8.2 µM
[4]
  CC50 at 72 h: 124 µM

## C/C=C(/C)C(=O)O[C@H]1c2cc(OC)c(OC)c(OC)c2-c2c(cc(OC)c(OC)c2OC)C[C@H](C)[C@]1(C)O
MCF7
  IC50: > 10 µM
PC-3
  IC50: > 10 µM
A549
  IC50: > 10 µM
[1]
  IC50: 7.8 µM
[2]
  selectivity ratio: 7.4
NB-4
  IC50: > 10 µM
[3]
  EC50: 11.5 µM
[4]
  CC50 at 72 h: 84.7 µM

## COc1cc2c(c(O)c1OC)-c1c(cc(OC)c(OC)c1OC)[C@H](OC(=O)c1ccccc1)[C@@H](C)[C@@](C)(O)[C@H]2OC(C)=O
MCF7
  IC50: 9.7 µM
PC-3
  IC50: > 10 µM
A549
  IC50: > 10 µM
[1]
  IC50: > 10 µM
[2]
  selectivity ratio: 17.8
NB-4
  IC50: 7.4 µM
[3]
  EC50: 8.3 µM
[4]
  CC50 at 72 h: 147 µM

## COc1cc2c(c(OC)c1OC)-c1c3cc4c(c1OC[C@@H](C)[C@@](C)(O)C(=O)O[C@@H]2[C@@](C)(O)[C@@H](C)C3)OCO4
[2]
  selectivity ratio: 18.9
[3]
  EC50: 9.8 µM
[4]
  CC50 at 72 h: 186 µM

## COc1cc2c(c(O)c1OC)-c1c(cc3c(c1OC)OCO3)C[C@H](C)[C@H](C)C2 (racemic)
MCF7
  IC50: > 10 µM
PC-3
  IC50: > 10 µM
A549
  IC50: > 10 µM
[1]
  IC50: > 10 µM
NB-4
  IC50: > 10 µM

## COc1cc2c(c(OC)c1OC)-c1c(cc3c(c1OC)OCO3)[C@H](OC(=O)C=C(C)C)[C@@](C)(O)[C@@H](C)C2 [GOMISIN F]
MCF7
  IC50: > 10 µM
PC-3
  IC50: > 10 µM
A549
  IC50: > 10 µM
[1]
  IC50: > 10 µM
[2]
  selectivity ratio: 7.5
NB-4
  IC50: > 10 µM
[3]
  EC50: 8.3 µM
[4]
  CC50 at 72 h: 61.9 µM

## C/C=C(/C)C(=O)O[C@H]1c2cc(OC)c(OC)c(OC)c2-c2c(cc3c(c2OC)OCO3)[C@H](OC(C)=O)[C@H](C)[C@@H]1C [INTERIOTHERIN C]
MCF7
  IC50: > 10 µM
PC-3
  IC50: > 10 µM
A549
  IC50: > 10 µM
[1]
  IC50: > 10 µM
NB-4
  IC50: > 10 µM

## COc1cc2c(c(OC)c1OC)-c1c(cc3c(c1OC)OCO3)[C@H](O)[C@H](C)[C@H](C)C2 [ISOGOMISIN O]
MCF7
  IC50: > 10 µM
PC-3
  IC50: > 10 µM
A549
  IC50: > 10 µM
[1]
  IC50: > 10 µM
NB-4
  IC50: > 10 µM

## COc1c(O)cc2c(c1OC)-c1c(cc(O)c(OC)c1OC)[C@H](OCc1ccccc1)[C@@H](C)[C@@H](C)C2 [MARLIGNAN G]
MCF7
  IC50: > 10 µM
PC-3
  IC50: 9.5 µM
A549
  IC50: 8.6 µM
[1]
  IC50: > 10 µM
NB-4
  IC50: > 10 µM

## CC(=O)O[C@H]1C(=O)[C@@]2(C)[C@H]([C@H](OC(=O)c3ccccc3)[C@]3(O)C[C@H](OC(=O)[C@H](O)[C@@H](NC(=O)c4ccccc4)c4ccccc4)C(C)=C1C3(C)C)[C@]1(OC(C)=O)CO[C@@H]1C[C@@H]2O [PACLITAXEL]
A549
  IC50: 0.02 µM
[1]
  IC50: 0.2 µM
NB-4
  IC50: 0.03 µM

## COc1cc2c(c(OC)c1OC)-c1c(cc3c(c1OC)OCO3)C[C@H](C)[C@H](C)[C@H]2OC(C)=O [RUBSCHISANTHERIN]
MCF7
  IC50: > 10 µM
PC-3
  IC50: > 10 µM
A549
  IC50: > 10 µM
[1]
  IC50: > 10 µM
[2]
  selectivity ratio: 18.2
NB-4
  IC50: > 10 µM
[3]
  EC50: 4.7 µM
[4]
  CC50 at 72 h: 85.2 µM

## COc1cc(CO)c(-c2c(C[C@H](C)C(C)=O)cc3c(c2OC)OCO3)c(OC)c1OC [SCHISPHENONE]
MCF7
  IC50: > 10 µM
PC-3
  IC50: 8.9 µM
A549
  IC50: > 10 µM
[1]
  IC50: > 10 µM
[2]
  selectivity ratio: 12.3
NB-4
  IC50: > 10 µM
[3]
  EC50: 12.7 µM
[4]
  CC50 at 72 h: 156 µM

## Cc1cn([C@H]2C[C@H](N=[N+]=[N-])[C@@H](CO)O2)c(=O)[nH]c1=O [ZIDOVUDINE]
[3]
  EC50: 0.034 µM
[4]
  CC50 at 72 h: > 200 µM
